Measurements taken from ChEMBL document CHEMBL1149303 (J Med Chem, 2004).
Calls of active or inactive are those of the source. The calls are words filed in the database; no cut-off is given here.

Legend:
[1] = target: T1, Prostaglandin G/H synthase 2 (Homo sapiens, UniProt P35354); format: tissue-based, Blood
T1 sequence (P35354 whole entry): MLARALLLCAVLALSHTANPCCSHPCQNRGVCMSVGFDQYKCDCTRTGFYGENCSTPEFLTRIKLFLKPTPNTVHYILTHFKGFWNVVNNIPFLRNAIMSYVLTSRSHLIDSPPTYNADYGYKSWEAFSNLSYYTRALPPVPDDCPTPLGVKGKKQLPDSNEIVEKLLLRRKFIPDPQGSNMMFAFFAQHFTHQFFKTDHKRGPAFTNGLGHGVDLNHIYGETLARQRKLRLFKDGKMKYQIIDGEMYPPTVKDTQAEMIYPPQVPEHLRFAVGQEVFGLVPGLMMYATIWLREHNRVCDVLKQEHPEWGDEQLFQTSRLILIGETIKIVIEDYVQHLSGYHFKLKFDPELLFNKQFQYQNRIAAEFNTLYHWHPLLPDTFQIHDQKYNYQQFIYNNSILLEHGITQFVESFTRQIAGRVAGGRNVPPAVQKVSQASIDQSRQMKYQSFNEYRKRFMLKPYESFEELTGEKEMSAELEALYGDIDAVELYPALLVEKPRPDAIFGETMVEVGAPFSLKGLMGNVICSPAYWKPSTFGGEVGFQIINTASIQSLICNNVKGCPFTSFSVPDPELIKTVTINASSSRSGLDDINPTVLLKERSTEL

Homo sapiens = species on record: Homo sapiens; experiment: Selectivity ratio of IC50 for human COX1 to IC50 for human COX2
Method in brief: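 Human whole blood, each compound tested in triplicate at 0.01–100 µmol/L final, vehicle DMSO. COX-1: blood preincubated 15 min at 37 °C, stimulated with calcium ionophore A-23,187 for 15 min, serum TXB2 by EIA. COX-2: heparinized blood preincubated 15 min, then LPS (100 µg/mL final, E. coli B4) for 24 h at 37 °C, plasma PGE2 by EIA. Ratio taken as IC50 COX-1/IC50 COX-2.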

[2] = target: Prostaglandin G/H synthase 1 (Homo sapiens, UniProt P23219)
Sequence of Prostaglandin G/H synthase 1 (P23219 whole entry): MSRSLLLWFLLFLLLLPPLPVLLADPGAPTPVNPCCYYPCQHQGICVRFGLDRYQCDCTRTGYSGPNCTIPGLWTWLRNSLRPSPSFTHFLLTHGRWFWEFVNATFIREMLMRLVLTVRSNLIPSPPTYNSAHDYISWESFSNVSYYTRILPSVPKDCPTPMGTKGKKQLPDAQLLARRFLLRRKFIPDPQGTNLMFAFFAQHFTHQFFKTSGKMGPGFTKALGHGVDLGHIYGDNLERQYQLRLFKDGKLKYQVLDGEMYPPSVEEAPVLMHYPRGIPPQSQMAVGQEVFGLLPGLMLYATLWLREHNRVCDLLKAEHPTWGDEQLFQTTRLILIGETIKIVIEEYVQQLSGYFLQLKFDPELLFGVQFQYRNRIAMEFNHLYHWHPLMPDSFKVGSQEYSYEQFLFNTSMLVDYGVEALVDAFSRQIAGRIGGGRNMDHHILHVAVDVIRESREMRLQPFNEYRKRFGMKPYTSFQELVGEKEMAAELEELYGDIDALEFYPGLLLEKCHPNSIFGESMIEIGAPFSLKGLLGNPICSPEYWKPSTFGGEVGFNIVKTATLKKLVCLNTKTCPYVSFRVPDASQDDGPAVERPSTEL

[3] = Dissociation constant, pKa by sulfonamide/sulfonamidate equilibrium; format: physicochemical
Method in brief: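 pKa was determined by UV spectrophotometry, to assign each compound's ionic state at pH 7.4.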

[4] = Dissociation constant, pKa by pyridinium/pyridine equilibrium; format: physicochemical
Method in brief: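 Ionisation constant measured by UV spectrophotometry.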

Rattus norvegicus [5] = experiment: Antiinflammatory activity against carrageenan-induced oedema in Wistar rat paw at 3 mg/kg, ip after 3 hrs relative to control; format: functional; conditions: route intraperitoneal
Method in brief: (§1)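 Wistar rats (250 g) got the drug ip from a 10 mg/mL DMSO solution. 1 h later, 0.1 mL of 1% λ-carrageenan was injected into the plantar region of the right paw. After 3 h the rats were euthanized with nembutal (100 mg/kg), and paws were cut at the ankle and weighed. Swelling inhibition is given as % vs the control group (6 rats/group, mean ± SEM).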

Rattus norvegicus [6] = experiment: Antiinflammatory activity against carrageenan-induced oedema in Wistar rat paw at 10 mg/kg, ip after 3 hrs relative to control; format: functional; conditions: route intraperitoneal
Method in brief: as §1

Rattus norvegicus [7] = experiment: Antiinflammatory activity against carrageenan-induced oedema in Wistar rat paw at 30 mg/kg, ip after 3 hrs relative to control; format: functional; conditions: route intraperitoneal
Method in brief: as §1

Rattus norvegicus [8] = experiment: Lethality in Wistar rat at 30 mg/kg, ip in carrageenan-induced paw oedema model; format: functional, organism-based; design: dose 30 mg/kg
Method in brief: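 Wistar rats (250 g) were dosed ip from a 10 mg/mL DMSO solution, 1 h before 0.1 mL of 1% λ-carrageenan in the right hind paw. Deaths were noted over the following 3 h paw-oedema period in groups of six rats.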

| IC50 [1] [µM] | Ratio IC50 (Homo sapiens) | IC50 [2] [µM] | pKa [3] | pKa [4] | Structure (SMILES) | inhibition in vivo at 3 mg/kg (Rattus norvegicus [5]) [%] | inhibition in vivo at 10 mg/kg (Rattus norvegicus [6]) [%] | inhibition in vivo at 30 mg/kg (Rattus norvegicus [7]) [%] | Activity (Rattus norvegicus [8]) |
| --- | --- | --- | --- | --- | --- | --- | --- | --- | --- |
| 47.6 | 0.097 | 4.63 | – | – | CN(c1ccccc1)c1cnccc1NS(=O)(=O)C(F)(F)F | – | – | – | – |
| 1.53 | 0.24 | 0.36 | < 1 | 6.71 | O=S(=O)(Nc1ccncc1Oc1ccc(Cl)cc1)C(F)(F)F | – | – | – | – |
| > 100 | – | 25.6 | < 1 | 5.69 | O=S(=O)(Nc1ccncc1[S+]([O-])c1ccccc1)C(F)(F)F (stereo not drawn) | – | – | – | – |
| 0.15 | 1.74 | 0.27 | – | – | O=S(=O)(Nc1ccncc1Oc1ccccc1Cl)C(F)(F)F | – | – | – | – |
| – | – | – | < 1 | 6.81 | O=S(=O)(Nc1ccncc1Oc1ccccc1)C(F)(F)F | 10.9 | 26 | 46.4 | – |
| > 100 | – | > 100 | – | – | CS(=O)(=O)Nc1ccncc1Oc1cc(Cl)cc(Cl)c1 | 18 | 18 | 21.3 | – |
| 1.19 | 3.05 | 3.62 | – | – | CS(=O)(=O)Nc1ccncc1Sc1ccccc1 | 7.44 | 40.7 | – | Active |
| 1.87 | 0.77 | 1.45 | < 4 | 7.97 | CS(=O)(=O)Nc1ccncc1Oc1ccc(Cl)cc1 | 28.7 | 35.1 | – | Active |
| > 100 | – | 0.41 | 2.98 | 8.13 | CS(=O)(=O)Nc1ccncc1Oc1ccccc1 | – | – | – | Active |
| > 100 | – | > 100 | – | – | O=S(=O)(Nc1ccncc1Oc1cc(Cl)cc(Cl)c1)C(F)(F)F | – | – | – | – |
| 9.69 | 0.24 | 2.3 | – | – | CCCS(=O)(=O)Nc1ccncc1Oc1ccc(Cl)cc1 | – | – | – | – |
| 3.28 | 0.75 | 2.44 | < 4 | 7.98 | CCS(=O)(=O)Nc1ccncc1Oc1ccc(Cl)cc1 | – | – | – | – |
| 0.13 | 7.92 | 1.03 | – | – | CS(=O)(=O)Nc1ccncc1Oc1ccccc1Cl | 9.47 | 37.5 | 62.8 | – |
| – | – | – | – | – | CS(=O)(=O)Nc1ccc([N+](=O)[O-])cc1Oc1ccccc1 [NIMESULIDE] | 23.7 | 40.2 | 44.3 | – |
| 13.8 | 0.02 | 0.24 | – | – | O=S(=O)(Nc1ccncc1Oc1ccc(Br)cc1)C(F)(F)F | 5 | 8.33 | 36.7 | – |
| > 100 | – | > 100 | – | – | CS(=O)(=O)Nc1ccncc1S(=O)(=O)c1ccccc1 | – | – | – | – |
| > 100 | – | 2.27 | – | – | O=S(=O)(Nc1ccncc1Oc1cccc(Cl)c1)C(F)(F)F | – | – | – | – |
| 2.55 | 0.54 | 1.37 | – | – | O=S(=O)(Nc1ccncc1Oc1ccc(Cl)cc1Cl)C(F)(F)F | – | – | – | – |
| 0.44 | 0.59 | 0.26 | – | – | COc1ccc(Oc2cnccc2NS(=O)(=O)C(F)(F)F)cc1 | – | – | – | – |
| > 100 | – | 18.4 | – | – | CCCS(=O)(=O)Nc1ccncc1Oc1ccccc1 | – | – | – | – |
| 1.99 | 5.45 | 10.9 | < 4 | 7.74 | CS(=O)(=O)Nc1ccncc1Oc1cccc(Cl)c1 | 10.9 | 21 | – | Active |
| 7.6 | 0.18 | 1.41 | < 4 | 7.86 | CS(=O)(=O)Nc1ccncc1Oc1ccc(Br)cc1 | – | – | – | – |
| 14.1 | 0.38 | 5.34 | – | – | CCS(=O)(=O)Nc1ccncc1Oc1ccccc1 | – | – | – | – |
| > 100 | – | > 100 | < 1 | 5.3 | O=S(=O)(c1ccccc1)c1cnccc1NS(=O)(=O)C(F)(F)F | – | – | – | – |
| 2.36 | 0.76 | 1.81 | – | – | COc1ccc(Oc2cnccc2NS(C)(=O)=O)cc1 | – | – | – | – |

| Structure (SMILES) | IC50 [1] [µM] | Ratio IC50 (Homo sapiens) | IC50 [2] [µM] | pKa [3] | pKa [4] | inhibition in vivo at 3 mg/kg (Rattus norvegicus [5]) [%] | inhibition in vivo at 10 mg/kg (Rattus norvegicus [6]) [%] | inhibition in vivo at 30 mg/kg (Rattus norvegicus [7]) [%] | Activity (Rattus norvegicus [8]) |
| --- | --- | --- | --- | --- | --- | --- | --- | --- | --- |
| O=S(=O)(Nc1ccncc1Sc1ccccc1)C(F)(F)F | 0.53 | 0.78 | 0.41 | < 1 | 6.54 | – | – | – | – |
| O=S(=O)(Nc1ccncc1Nc1ccccc1)C(F)(F)F | 0.09 | 2.03 | 0.18 | – | – | 22.7 | 34.5 | 44 | – |
| CS(=O)(=O)Nc1ccncc1Oc1ccc(Cl)cc1Cl | 0.12 | 5.15 | 0.62 | < 4 | 7.81 | 20.9 | 15.8 | 32.7 | – |
